Read-outs that look alike come from different tables or passages of the source.
Key:
CDK7 = CDK7 (Homo sapiens, UniProt P50613); assay: Immunoblot analysis of CDK7 degradation in Jurkat cells; type: cell-based; conditions: Jurkat cells, 16 h, Western blot
Procedure, shortened: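 Jurkat cells received test compound at 0.1 or 1 μM for 16 h, 0.1 μM for 0.5–24 h, or a concentration series for 6 h. Other arms were pretreated 2 h with MG132, MLN-4924, parent CDK7 inhibitor or VHL ligand, or used VHL-knockout Jurkat (6 h). Blots: RIPA lysis, 4–20% SDS-PAGE, nitrocellulose, anti-CDK7 1:1000, β-actin 1:5000, IRDye secondaries. Mean ± SEM of three biological replicates.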

CDK7/Cyclin H/MNAT1 = CDK7/Cyclin H/MNAT1 (Homo sapiens, UniProt P50613); assay: Adapta Eu kinase assay; type: biochemical
Procedure, shortened: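 CDK7/Cyclin H/MNAT1 complex tested by an outside contract service in Adapta Eu format, with ATP at its Km concentration.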

Chain of CDK7 (P50613 2-346 limits assumed): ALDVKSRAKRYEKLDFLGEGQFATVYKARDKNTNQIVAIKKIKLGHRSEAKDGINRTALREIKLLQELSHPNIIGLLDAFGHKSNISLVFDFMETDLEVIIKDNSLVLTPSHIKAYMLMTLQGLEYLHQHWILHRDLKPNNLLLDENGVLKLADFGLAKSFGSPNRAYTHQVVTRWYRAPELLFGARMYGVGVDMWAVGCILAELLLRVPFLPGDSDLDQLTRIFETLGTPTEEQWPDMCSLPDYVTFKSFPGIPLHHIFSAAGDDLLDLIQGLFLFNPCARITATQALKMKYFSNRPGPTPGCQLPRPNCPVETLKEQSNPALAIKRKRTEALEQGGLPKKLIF
Chain of CDK7 (P51946 whole entry partner): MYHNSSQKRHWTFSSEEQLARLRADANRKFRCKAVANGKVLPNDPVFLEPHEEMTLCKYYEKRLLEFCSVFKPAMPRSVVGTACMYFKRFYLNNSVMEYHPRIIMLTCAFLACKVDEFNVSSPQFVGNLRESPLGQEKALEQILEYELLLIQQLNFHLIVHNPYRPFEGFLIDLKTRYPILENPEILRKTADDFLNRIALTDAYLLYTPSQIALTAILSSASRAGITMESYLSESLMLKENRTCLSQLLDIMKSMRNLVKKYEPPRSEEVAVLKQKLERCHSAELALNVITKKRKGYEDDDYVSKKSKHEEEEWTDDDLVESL
Chain of CDK7 (P51948 whole entry partner): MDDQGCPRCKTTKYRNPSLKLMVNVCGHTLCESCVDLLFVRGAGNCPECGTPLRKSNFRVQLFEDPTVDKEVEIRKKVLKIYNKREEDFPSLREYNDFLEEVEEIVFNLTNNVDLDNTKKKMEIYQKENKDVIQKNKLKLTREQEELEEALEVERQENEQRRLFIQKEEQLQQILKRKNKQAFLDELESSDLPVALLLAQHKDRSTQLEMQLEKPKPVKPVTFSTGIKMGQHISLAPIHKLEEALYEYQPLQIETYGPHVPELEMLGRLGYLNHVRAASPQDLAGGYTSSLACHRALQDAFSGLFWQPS
Chain of CDK7/Cyclin H/MNAT1 (P50613 whole entry): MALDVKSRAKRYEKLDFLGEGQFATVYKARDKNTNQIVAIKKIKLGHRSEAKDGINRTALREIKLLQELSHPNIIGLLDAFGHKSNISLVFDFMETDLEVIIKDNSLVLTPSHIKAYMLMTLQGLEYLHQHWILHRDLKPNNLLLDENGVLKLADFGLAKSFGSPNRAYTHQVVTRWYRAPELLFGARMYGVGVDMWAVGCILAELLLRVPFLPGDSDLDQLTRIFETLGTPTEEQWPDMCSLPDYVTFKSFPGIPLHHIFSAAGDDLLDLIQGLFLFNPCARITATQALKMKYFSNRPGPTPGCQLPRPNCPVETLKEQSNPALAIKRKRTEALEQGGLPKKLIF
Chain of CDK7/Cyclin H/MNAT1 (P51946 whole entry partner): as the sequence (P51946 whole entry partner) above
Chain of CDK7/Cyclin H/MNAT1 (P51948 whole entry partner): as the sequence (P51948 whole entry partner) above

Row | Compound | IC50 (CDK7/Cyclin H/MNAT1) [nM] | CDK7 degradation (in words) (CDK7; 1 μM) | also measured
1 | Cc1ncsc1-c1ccc(CNC(=O)C2CC(O)CN2C(=O)C(NC(=O)C2(F)CC2)C(C)(C)C)c(OCCOCCOCCNC(=O)c2ccc(C(=O)Nc3n[nH]c4c3CN(C(=O)N[C@H](CN(C)C)c3ccccc3)C4(C)C)cc2)c1 (stereo partly drawn) [Compound 21, N1-(5-(((S)-2-(dimethylamino)-1-phenylethyl)carbamoyl)-6,6-dimethyl-1,4,5,6-tetrahydropyrrolo[3,4-c]pyrazol-3-yl)-N4-(2-(2-(2-(2-((1-(2-(1-fluorocyclopropane-1-carboxamido)-3,3-dimethylbutanoyl)-4-hydroxypyrrolidine-2-carboxamido)methyl)-5-(4-methylthiazol-5-yl)phenoxy)ethoxy)ethoxy)ethyl)terephthalamide] | 13.4 | moderate reduction of CDK7 protein levels | –
2 | CC(=O)N[C@H](C(=O)N1C[C@H](O)C[C@H]1C(=O)N[C@@H](C)c1ccc(-c2scnc2C(=O)NCCCCCNC(=O)c2ccc(C(=O)Nc3n[nH]c4c3CN(C(=O)N[C@H](CN(C)C)c3ccccc3)C4(C)C)cc2)cc1)C(C)(C)C [Compound 22, N1-(5-(5-(4-((S)-1-((2S,4R)-1-((S)-2-acetamido-3,3-dimethylbutanoyl)-4-hydroxypyrrolidine-2-carboxamido)ethyl)phenyl)thiazole-4-carboxamido)pentyl)-N4-(5-(((S)-2-(dimethylamino)-1-phenylethyl)carbamoyl)-6,6-dimethyl-1,4,5,6-tetrahydropyrrolo[3,4-c]pyrazol-3-yl)terephthalamide] | – | moderate reduction of CDK7 protein levels | –
3 | Cc1ncsc1-c1ccc([C@H](C)NC(=O)[C@@H]2C[C@@H](O)CN2C(=O)[C@@H](NC(=O)CCNC(=O)c2ccc(C(=O)Nc3n[nH]c4c3CN(C(=O)N[C@H](CN(C)C)c3ccccc3)C4(C)C)cc2)C(C)(C)C)cc1 [Compound 10, N1-(5-(((S)-2-(dimethylamino)-1-phenylethyl)carbamoyl)-6,6-dimethyl-1,4,5,6-tetrahydropyrrolo[3,4-c]pyrazol-3-yl)-N4-(3-(((S)-1-((2S,4R)-4-hydroxy-2-(((S)-1-(4-(4-methylthiazol-5-yl)phenyl)ethyl)carbamoyl)pyrrolidin-1-yl)-3,3-dimethyl-1-oxobutan-2-yl)amino)-3-oxopropyl)terephthalamide] | – | moderate degradation | –
4 | N1-(5-(((R)-2-(dimethylamino)-1-phenylethyl)carbamoyl)-6,6-dimethyl-1,4,5,6-tetrahydropyrrolo[3,4-c]pyrazol-3-yl)-N4-((S)-14-((2S,4R)-4-hydroxy-2-(((S)-1-(4-(4-methylthiazol-5-yl)phenyl)ethyl)carbamoyl)pyrrolidine-1-carbonyl)-15,15-dimethyl-12-oxo-3,6,9-trioxa-13-azahexadecyl)terephthalamide [Compound 16] | – | – | IC50 (CDK7/Cyclin H/MNAT1; read-out: IC50 (CDK7 binding affinity, Table 2), VHL-based compounds, Adapta Eu kinase assay, Km ATP): 13.7 nM
5 | Cc1ncsc1-c1ccc([C@H](C)NC(=O)[C@@H]2C[C@@H](O)CN2C(=O)[C@@H](NC(=O)CCCCCCCNC(=O)c2ccc(C(=O)Nc3n[nH]c4c3CN(C(=O)N[C@H](CN(C)C)c3ccccc3)C4(C)C)cc2)C(C)(C)C)cc1 [Compound 13, N1-(5-(((S)-2-(dimethylamino)-1-phenylethyl)carbamoyl)-6,6-dimethyl-1,4,5,6-tetrahydropyrrolo[3,4-c]pyrazol-3-yl)-N4-(8-(((S)-1-((2S,4R)-4-hydroxy-2-(((S)-1-(4-(4-methylthiazol-5-yl)phenyl)ethyl)carbamoyl)pyrrolidin-1-yl)-3,3-dimethyl-1-oxobutan-2-yl)amino)-8-oxooctyl)terephthalamide] | 7.8 | – | reduction in CDK7 protein (CDK7; 0.1 μM or 1 μM): more than 80%

More lines, main results first:

Row | IC50 (CDK7/Cyclin H/MNAT1) [nM] | Compound | CDK7 degradation (in words) (CDK7; 1 μM) | also measured
6 | 12.1 | Cc1ncsc1-c1ccc(CNC(=O)C2CC(O)CN2C(=O)C(NC(=O)C2(F)CC2)C(C)(C)C)c(OCCCCCCCCNC(=O)c2ccc(C(=O)Nc3n[nH]c4c3CN(C(=O)N[C@H](CN(C)C)c3ccccc3)C4(C)C)cc2)c1 (stereo partly drawn) [Compound 20, N1-(5-(((S)-2-(dimethylamino)-1-phenylethyl)carbamoyl)-6,6-dimethyl-1,4,5,6-tetrahydropyrrolo[3,4-c]pyrazol-3-yl)-N4-(8-(2-((1-(2-(1-fluorocyclopropane-1-carboxamido)-3,3-dimethylbutanoyl)-4-hydroxypyrrolidine-2-carboxamido)methyl)-5-(4-methylthiazol-5-yl)phenoxy)octyl)terephthalamide] | moderate reduction of CDK7 protein levels | –
7 | 6.9 | CN(C)C[C@@H](NC(=O)N1Cc2c(NC(=O)c3ccc(C(=O)NCCCC#Cc4cccc5c4C(=O)N(C4CCC(=O)NC4=O)C5=O)cc3)n[nH]c2C1(C)C)c1ccccc1 (stereo partly drawn) [Compound 8, N1-(5-(((S)-2-(dimethylamino)-1-phenylethyl)carbamoyl)-6,6-dimethyl-1,4,5,6-tetrahydropyrrolo[3,4-c]pyrazol-3-yl)-N4-(5-(2-(2,6-dioxopiperidin-3-yl)-1,3-dioxoisoindolin-4-yl)pent-4-yn-1-yl)terephthalamide] | – | –
8 | 20.3 | Cc1ncsc1-c1ccc([C@H](C)NC(=O)[C@@H]2C[C@@H](O)CN2C(=O)[C@@H](NC(=O)CCCCCc2ccc(C(=O)Nc3n[nH]c4c3CN(C(=O)N[C@H](CN(C)C)c3ccccc3)C4(C)C)cc2)C(C)(C)C)cc1 [Compound 18, N-((S)-2-(dimethylamino)-1-phenylethyl)-3-(4-(6-(((S)-1-((2S,4R)-4-hydroxy-2-(((S)-1-(4-(4-methylthiazol-5-yl)phenyl)ethyl)carbamoyl)pyrrolidin-1-yl)-3,3-dimethyl-1-oxobutan-2-yl)amino)-6-oxohexyl)benzamido)-6,6-dimethyl-4,6-dihydropyrrolo[3,4-c]pyrazole-5(1H)-carboxamide] | – | CDK7 degradation (in words) (CDK7; 0.1 μM or 1 μM): slightly decreased degradation activity
9 | 7.6 | Cc1ncsc1-c1ccc([C@H](C)NC(=O)[C@@H]2C[C@@H](O)CN2C(=O)[C@@H](NC(=O)CCOCCOCCNC(=O)c2ccc(C(=O)Nc3n[nH]c4c3CN(C(=O)N[C@H](CN(C)C)c3ccccc3)C4(C)C)cc2)C(C)(C)C)cc1 [Compound 15, N1-(5-(((S)-2-(dimethylamino)-1-phenylethyl)carbamoyl)-6,6-dimethyl-1,4,5,6-tetrahydropyrrolo[3,4-c]pyrazol-3-yl)-N4-(2-(2-(3-(((S)-1-((2S,4R)-4-hydroxy-2-(((S)-1-(4-(4-methylthiazol-5-yl)phenyl)ethyl)carbamoyl)pyrrolidin-1-yl)-3,3-dimethyl-1-oxobutan-2-yl)amino)-3-oxopropoxy)ethoxy)ethyl)terephthalamide] | – | –

Source: article PMC11316633 (European journal of medicinal chemistry, 2024)
